# From article PMC8511113 (European journal of medicinal chemistry, 2021)
# Entries after “also recorded” stand apart in the source; their conditions may differ.
# Legend:
# [1] = tested on: MIA-induced cartilage degeneration in rat knee; test: MIA rat model of OA via IA dosing, joint histology; type: in vivo, male Sprague Dawley rats
# Outline: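 Cartilage damage was induced in male Sprague Dawley rats with 2 mg MIA in 40 μl, injected into the right knee. On days 5, 12 and 19 after MIA, rats received intra-articular injections (8 per group) of vehicle, test compound (1 mg, saline suspension) or triamcinolone (0.06 mg). Naive rats (5) received no injections. Right knees were taken on day 26 for histology of the MTP, MFC, LTP and LFC surfaces and their mean. Groups were compared with vehicle by one-way ANOVA or Kruskal-Wallis with post-test, significance p<0.05.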
# [2] = In-vivo single dose oral rat pharmacokinetics; settings: oral 1 mg/kg, male Lewis rats
# Outline: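 Male Lewis rats, 3 per group, were fasted at least 16 h before dosing, with food returned about 4 h after. A 0.5 mg/mL suspension in 0.5% methylcellulose (400 cps) was given by gavage at 1.0 mg/kg (2 mL/kg). Jugular-catheter blood (K2EDTA) was drawn pre-dose and at 0.25–24 h. Plasma was obtained at 2200xg for 10 min, refrigerated. AUC(0-inf) came from the arithmetic mean concentration–time curve.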
# [3] = IA days 5, 12, 19, histology day 26, AQU-019 1 mg
# [4] = IA days 5, 12, 19, histology day 26, AQU-019 1 mg, Triamcinolone 0.06 mg
# [5] = IA days 5, 12, 19 after MIA, histology day 26, AQU-019 1 mg, significant
Structure (SMILES),"Bone resorption vs Vehicle (in words) [1, 3]","Osteophyte scores/measurement vs Vehicle (in words) [1, 3]","Cartilage degeneration / chondroprotection vs Vehicle (in words) [1, 4]","Reduction in the mean loss on the LTP and LFC vs Vehicle [1, 5]","Reduction in the mean loss, mean of all surfaces vs Vehicle [1, 5] [%]",Improvement in AUC(0-infinity) over non-deuterated parent 18 [2] [%],Increase of AUC(0-t) over non-deuterated parent 18 [2] [%],Increase of Cmax over non-deuterated parent 18 [2] [%],"Reduction of osteophyte scores/measurement vs Vehicle ([1]; IA days 5, 12, 19, day 26, Triamcinolone 0.06 mg, P<0.05)","Reduction of bone resorption, overall mean vs Vehicle ([1]; IA days 5, 12, 19, day 26, Triamcinolone 0.06 mg, significant) [%]","Cell loss vs Vehicle (in words) ([1]; IA days 5, 12, 19, histology day 26, Triamcinolone 0.06 mg)"
"[2H]C([2H])(NC(=O)c1cc(C(=O)NCc2ccc(F)c(C)c2)ncn1)c1ccc(C(=O)O)cc1 [AQU-019, 4-(Dideutero-{[6-(4-fluoro-3-methyl-benzylcarbamoyl)-pyrimidine-4-carbonyl]-amino}-methyl)-benzoic acid]","trend of reduced resorption compared to Vehicle but was not statistically significant; also recorded: while reduced, was not statistically significant",no reduction in osteophyte measurement; also recorded: comparable to Vehicle control; also recorded: no effect on osteophytes measurement,significant chondroprotection,21–22%,16,64,68,17,,,
"C[C@]12C=CC(=O)C=C1CC[C@H]1[C@@H]3C[C@@H](O)[C@](O)(C(=O)CO)[C@@]3(C)C[C@H](O)[C@@]12F [Triamcinolone, reference compound]",,,no reductions in cartilage degeneration,,,,,,40–47%,43,no significant reductions in cell loss
